Source: PubChem BioAssay
PDI turbidity: inhibitors of human protein disulfide isomerase; inhibition, % at 10 µM; PDI insulin aggregation turbidity, A650, 90 min; AID 588391; P07237; 350,000 compounds, 0.052% hits;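 active = mean inhibition across replicates of 30% or more, whatever share of single replicates reach that level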
CAL PDZ FP-1: blocks peptide binding to human CAL PDZ domain; inhibition, % at 20 µM; 330,000 compounds, 0.02% hits; purified CAL PDZ, TMR-peptide fluorescence polarization, 1 h; Q9HD26;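 active = highest replicate inhibition of at least 40%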
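Test system: tagged CAL PDZ domain / Buffer or medium: sodium phosphate/NaCl buffer pH 7.4 with TCEP, IgG, Thesit / Reagent: TMR-labelled reporter peptide T*-PRC34 bound in PDZ groove / Compound dosing: single point, 20 µM / Schedule: 1 h incubation at room temperature before polarization reading / Technique: fluorescence polarization (mP) / Benchmarks: unlabelled peptide, DMSO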
RAD54 inh: RAD54 (human) branch migration inhibition; Q92698; RAD54 Holliday junction branch migration, FAM/BHQ fluorescence; inhibition, % at 10.4 µM; 360,000 compounds, 0.14% hits; AID 602329;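 active = mean normalized replicate activity at least 40 and at least half of replicates scoring 40 or more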;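 also: inhibitors cause a drop in the FAM fluorescence signal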
Target sequence (Q92698 whole entry, looked up): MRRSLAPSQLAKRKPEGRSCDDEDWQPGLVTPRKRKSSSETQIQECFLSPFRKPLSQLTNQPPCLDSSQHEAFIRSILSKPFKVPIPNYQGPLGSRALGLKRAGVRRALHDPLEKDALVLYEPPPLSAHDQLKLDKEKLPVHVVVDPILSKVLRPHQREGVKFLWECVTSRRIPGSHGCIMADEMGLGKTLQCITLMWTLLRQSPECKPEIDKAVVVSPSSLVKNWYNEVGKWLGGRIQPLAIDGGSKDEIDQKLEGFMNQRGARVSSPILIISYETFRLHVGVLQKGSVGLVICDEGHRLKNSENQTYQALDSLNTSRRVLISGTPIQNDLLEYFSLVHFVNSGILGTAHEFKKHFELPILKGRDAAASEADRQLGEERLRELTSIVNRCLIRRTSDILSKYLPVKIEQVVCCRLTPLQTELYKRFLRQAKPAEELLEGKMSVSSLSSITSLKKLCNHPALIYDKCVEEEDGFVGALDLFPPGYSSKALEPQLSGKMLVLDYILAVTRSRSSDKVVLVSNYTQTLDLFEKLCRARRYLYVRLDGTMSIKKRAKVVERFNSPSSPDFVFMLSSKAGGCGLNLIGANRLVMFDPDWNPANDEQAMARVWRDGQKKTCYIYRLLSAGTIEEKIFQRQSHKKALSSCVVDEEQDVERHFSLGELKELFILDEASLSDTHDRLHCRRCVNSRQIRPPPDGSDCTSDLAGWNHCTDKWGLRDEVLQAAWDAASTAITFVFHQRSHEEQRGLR
RAD52 inh: RAD52 (human) annealing inhibition; AID 651710; 360,000 compounds, 0.46% hits; P43351; inhibition, % at 18.7 µM; recombinant RAD52 DNA annealing, FRET fluorescence;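 active = every replicate showing at least 50% inhibition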
CAL PDZ FP-2: CAL PDZ (human) peptide binding inhibition | purified CAL PDZ, TMR-peptide fluorescence polarization, 1 h | AID 602252 | inhibition, % at 24.9 µM | Q9HD26 | 300,000 compounds, 0.92% hits;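 active = mean inhibition of at least 30% with at least half of replicates also reaching 30%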
ERp5 inh: inhibitors of human ERp5. 350,000 compounds, 0.05% hits. ERp5 insulin aggregation, absorbance 650 nm, 90 min. Q15084. AID 651711. inhibition, % at 9.99 µM;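 active = mean replicate inhibition above about 25%, with every replicate also reaching it, limit read from the data, passing the limit was not always enough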
DNA binder FP: counter-screen for RAD52 inhibitors: DNA binding compounds. shares compounds with RAD52 inh. Salmon sperm DNA/acridine orange FP displacement. AC50, µM. 1,000 compounds, 8% hits;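 active = fitted half-maximal concentration for signal loss at or below twice the highest dose tested, in every separate run, actives reach about 64 µM in these data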
Numbers stand for hits; i = inactive; ? = inconclusive; nt = no result given; ! = repeats disagree. An excerpt weighted towards active compounds, which were near 1% of everything screened.

SMILES | PDI turbidity | CAL PDZ FP-1 | RAD54 inh | RAD52 inh | CAL PDZ FP-2 | ERp5 inh | DNA binder FP
NCCCCCc1cn([C@@H](CCC(=O)O)C(=O)NCCCCCCCCCCC(=O)N2CCNCC2)nn1 | i | i | i | i | i | i | nt
CC[C@H](C)Cc1cn([C@@H](CCCCN)C(=O)NCCCCCCCCCCC(=O)N2CCNCC2)nn1 | i | i | i | 77 | i | i | i
C#CCOCCOCCOCCNc1nc(N2CCN(C(=O)C([C@@H](C)O)n3cc([C@@H](N)CCCCN)nn3)CC2)nc(N2CCN(C(=O)[C@H](CCCCN)n3cc([C@@H](N)[C@H](C)CC)nn3)CC2)n1 (some centres undefined) | i | i | i | 72 | i | i | i
O=C(CCc1nc(-c2ccc(Cl)cc2)no1)NC1CCCCC1 | i | nt | i | i | i | i | nt
Cc1cccc(S(=O)(=O)N2C[C@@H]3N[C@H](C2)C3c2ccc(-c3cccc(C(=O)N(C)C)c3)cc2)c1 (some centres undefined) | nt | nt | nt | i | nt | i | nt
CN(C)CCCNc1ncnc2oc(-c3ccccc3)c(-c3ccccc3)c12 | i | i | i | i | i | i | i
CN1C(=O)c2cc(NC(=O)c3ccc(F)cc3)ccc2OC[C@@H]2O[C@H](CC(=O)N3CCOCC3)CC[C@H]21 | nt | nt | i | i | nt | i | nt
CC(C(=O)c1ccc(-c2ccccc2)cc1)[n+]1cccc(NC(=O)c2ccccc2)c1 (centres undefined) | i | i | ? | 58 | nt | i | i
COc1cccc(OCC(O)CN2CCN(CCN3C(=O)c4cccc5cccc(c45)C3=O)CC2)c1 (centres undefined) | i | i | nt | 90.7 | i | i | ?
COc1ccc(OC)c2sc(N(CCN(C)C)C(=O)/C=C/c3cccs3)nc12 | i | i | 90 | 101 | i | i | i
COc1ccccc1CNC(=O)CN1C(=O)c2cccc(N)c2C1=O | i | i | i | i | i | i | nt
CC(=O)Nc1cccc(C(=O)N/N=C/c2ccc(F)cc2)c1 | i | i | nt | i | i | i | nt
CCN(c1ccccc1)S(=O)(=O)c1ccc(C(=O)N(CCCN(C)C)c2nc3cc4c(cc3s2)OCO4)cc1 | i | i | i | 66 | i | i | i
C[C@@H]1CCCCO[C@H](CN(C)S(=O)(=O)c2ccc(Cl)cc2)[C@H](C)CN([C@@H](C)CO)C(=O)c2cc(NC(=O)Nc3ccccc3)ccc2O1 | nt | nt | i | i | nt | i | nt
CCN(CC)CCN1C(=O)/C(=C\c2ccc(Cl)c([N+](=O)[O-])c2)SC1=Nc1ccc(OC)cc1 | i | i | i | 80 | i | i | i
CCOC(=O)C1CCCN(C(=O)c2ccc(Cn3c(=S)[nH]c4cc(C(=O)OC)ccc4c3=O)cc2)C1 (centres undefined) | i | i | nt | i | i | i | nt
COc1ccc2nc(N(CCN(C)C)C(=O)c3ccc4ccccc4c3)sc2c1 | i | i | i | 54 | i | i | i
Cc1ccc(S(=O)(=O)Nc2ccc3c(c2)C(=O)N([C@H](C)CO)C[C@H](C)[C@@H](CN(C)Cc2ccccc2)OCCCC[C@@H](C)O3)cc1 | nt | nt | i | nt | nt | nt | nt
C=CCOc1ccc(/C(O)=C2/C(=O)C(=O)N(CCCN3CCOCC3)C2c2ccccc2)cc1 (centres undefined) | i | i | i | nt | i | nt | nt
C[C@H]1CN([C@@H](C)CO)S(=O)(=O)c2ccc(C3=CCCCC3)cc2O[C@@H]1CN(C)Cc1ccncc1 | nt | nt | i | i | nt | i | nt
c1ccc2c(NCCCN3CCOCC3)c3ccccc3nc2c1 | nt | nt | nt | 93 | nt | i | 33µM
COc1ccc(Nc2c3c(nc4ccccc24)CCC3)c(OC)c1 | i | i | i | i | i | i | nt
CCOC(=O)c1c(NC(=O)C[n+]2ccc(Cc3ccccc3)cc2)sc(C)c1C | i | i | nt | 50 | nt | i | i
CCN1CCN(c2ccc(N=Cc3ccccc3O)cc2)CC1 | i | i | nt | 99 | i | i | i
COc1ccccc1-c1cn(CC[C@H]2CC[C@@H](NC(=O)C3CCC3)[C@H](CO)O2)nn1 | nt | nt | i | i | nt | i | nt
SMILES | PDI turbidity | CAL PDZ FP-1 | RAD54 inh | RAD52 inh | CAL PDZ FP-2 | ERp5 inh | DNA binder FP
COc1ccc(NC(=O)Nc2ccc3c(c2)CC(=O)N([C@@H](C)CO)C[C@H](C)[C@@H](CN(C)C(=O)Nc2cccc4ccccc24)O3)cc1 | nt | nt | i | nt | nt | nt | nt
COc1cccc2sc(N(CCCN(C)C)C(=O)c3ccc(S(=O)(=O)N4CCCc5ccccc54)cc3)nc12 | i | i | i | i | i | i | nt
C[C@H](NC(=O)C[C@H]1C=C[C@H](NC(=O)Cc2ccccn2)[C@H](CO)O1)c1ccccc1 | nt | nt | i | i | nt | i | nt
CCCN1C(=O)/C(=C/c2ccc(C)s2)SC1=Nc1ccc(OC)cc1 | i | i | i | nt | i | nt | nt
CCCCCCCCCCCC1N=C(N)NC(CCCO)=C1C(=O)OC (centres undefined) | i | i | nt | 88 | i | i | ?
Nc1ccn([C@@H]2O[C@H](CNCc3cccc4c3sc3ccccc34)[C@@H](O)[C@H]2O)c(=O)n1 | i | nt | i | 53.6 | nt | i | i
CN1CCN(C2Cc3cc(Cl)ccc3Sc3cc(F)ccc32)CC1 (centres undefined) | i | i | nt | 54 | i | i | i
C#CCOCCOCCOCCNc1nc(N2CCN(C(=O)Cn3cc(CCCN=C(N)N)nn3)CC2)nc(N2CCN(C(=O)[C@H](CCCCN)n3cc(CCCC)nn3)CC2)n1 | i | i | i | 51 | i | i | i
CCC(=O)N(C)C[C@H]1Oc2cc(-c3cncnc3)ccc2S(=O)(=O)N([C@H](C)CO)C[C@@H]1C | nt | nt | i | i | nt | i | nt
COc1ccc(CN(C)C[C@@H]2OCCCC[C@@H](C)Oc3ccc(NS(=O)(=O)c4cn(C)cn4)cc3C(=O)N([C@H](C)CO)C[C@@H]2C)cc1 | nt | nt | i | i | nt | i | nt
CCOC(=O)C1CCN(C(=O)CCS(=O)(=O)c2ccc3c(c2)CCN3C(C)=O)CC1 | i | i | i | nt | i | nt | nt
